Data as given in ChEMBL document CHEMBL1151913, “Preparation of novel (Z)-4-ylidenebenzo[b]furo[3,2-d][1,3]oxazines and their biological activity” (2009).
The source made the active and inactive calls. No cut-off for these calls is given here.

How the values were obtained:
MIA PaCa-2 = test: Growth inhibition of human MIAPaCa2 cells after 72 hrs by Alamar Blue assay; type: functional; conditions: MIA PaCa-2, 72 h
In short: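 MIA PaCa-2 grown in D-MEM with 10% FCS and antibiotic-antimycotic; 1 × 10^4 cells/well seeded, 24 h at 37 °C, 5% CO2; medium replaced with drug-containing medium (final DMSO ≤0.25%) in triplicate wells, 72 h continuous exposure; alamarBlue added for further 3 h.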

MCF7 = test: Growth inhibition of human MCF7 cells after 72 hrs by Alamar Blue assay; type: functional; conditions: MCF7, 72 h
In short: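 MCF-7 grown in E-MEM with 10% FCS and antibiotic-antimycotic; 1 × 10^4 cells/well seeded, 24 h at 37 °C, 5% CO2; medium replaced with drug-containing medium (final DMSO ≤0.25%) in triplicate wells, 72 h continuous exposure; alamarBlue added for further 3 h.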

Osteoblast = test: Anti-osteoclastic bone resorption activity in ddY mouse calvarial osteoblasts assessed as inhibition of PGE2-stimulated resorption pit formation relative to 17-beta-estradiol; type: functional, cell-based
In short: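 Osteoclasts generated by 7-day coculture of preconfluent calvarial osteoblasts (1–2 day old ddY mice) with fresh bone marrow cells (5 week-old male ddY mice) on collagen-coated dish in α-MEM (pH 7.0), 10% FCS, 10 nM calcitriol, 1.0 μM PGE2; collagenase-released cells plated on dentin slices with 10 nM E2 or compounds, 2 days; pits counted after toluidine blue staining.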

Row | Compound | GI50 (MIA PaCa-2) [µM] | GI50 (MCF7) [µM] | Activity (Osteoblast)
1 | O=c1[nH]cc(F)c(=O)[nH]1 [FLUOROURACIL] | > 10 | > 10 | –
2 | CCOP(=O)(OCC)/C(=C/C=C1\OC(/C=C/c2ccccc2)=Nc2c1oc1ccc(Br)cc21)c1ccc(Cl)cc1 | – | – | Active
3 | COc1cccc2c3c(oc12)/C(=C/C=C/C(=O)N1CCOCC1)OC(/C=C/c1ccccc1)=N3 | 5.34 | > 10 | –
4 | COc1ccc(CCNC(=O)/C=C/C=C2\OC(/C=C/c3ccccc3)=Nc3c2oc2ccc(Br)cc32)cc1OC | – | – | inactive
5 | C/C=C/C1=Nc2c(oc3ccc(Br)cc23)/C(=C/C=O)O1 | – | – | inactive
6 | CCOC(=O)/C=C/C=C1\OC(/C=C/c2ccccc2)=Nc2c1oc1ccc(Br)cc21 | – | – | Active
7 | O=C(/C=C/C=C1\OC(/C=C/c2ccccc2)=Nc2c1oc1ccc(Br)cc21)N1CCOCC1 | – | – | inactive
8 | CCN(CC)C(=O)/C=C/C=C1\OC(/C=C/c2ccccc2)=Nc2c1oc1ccc(Br)cc21 | – | – | inactive
9 | O=C/C=C1\OC(/C=C/c2ccccc2)=Nc2c1oc1ccc(Br)cc21 | – | – | inactive
10 | CCOC(=O)/C=C/C=C1\OC(/C=C(\Cl)c2ccc(Cl)cc2)=Nc2c1oc1ccc(Br)cc21 | > 10 | > 10 | –
11 | COc1cccc2c3c(oc12)/C(=C/C=O)OC(/C=C/C=C(/Cl)c1ccc(F)cc1)=N3 | > 10 | 7.14 | –
